≈ marks a conversion by molar mass, not a printed value. Calls of active or inactive are those of the source. The rule behind the calls is not given here.

One experiment relates to Escherichia coli. Kind of experiment: Antimicrobial activity against Escherichia coli ATCC 35150 after 24 hrs by broth microdilution method.
In experiment [1] the test system is Hepatitis B virus. Kind of experiment: Antiviral activity against Hepatitis B virus infected in human HepG2(2.2.15) cells assessed as reduction of HBsAg secretion by enzyme immunoassay. The experiment is classed as functional, organism-based. In short, it runs like this:
(§1)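 HepG2 2.2.15 cells grown in modified Eagle's medium with 10% FBS, no antibiotics, 37 °C, 5% CO2. Confluent cultures treated at nontoxic concentrations in medium with 2% FBS, renewed every 3 days. Medium collected at day 6; HBsAg and HBeAg measured by enzyme immunoassay. Values relative to 0.1% DMSO control. IFN-alpha as positive control.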

The test system of another experiment is Listeria monocytogenes. As to the kind of experiment: Antimicrobial activity against Listeria monocytogenes ATCC 7644 after 24 hrs by broth microdilution method. The experiment is classed as functional, organism-based. In short, it runs like this:
(§2)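 MIC by broth microdilution per CLSI guidelines. Strains grown on nutrient agar at 37 °C for 24 h. Inoculum prepared in normal saline against a 0.5 McFarland standard, final density 5 × 10^5 cfu/mL. Compounds dissolved in DMSO, then nutrient broth. 2-fold serial dilutions from 128 down to 0.25 μg/mL. Ampicillin column as positive control.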

Experiment [2] is described as follows: Cytotoxicity against human HepG2(2.2.15) cells after 3 days by MTS assay. The experiment is classed as functional, cell-based. To be noted: HepG2 2.2.15, 72 h. In short, it runs like this: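 HepG2 2.2.15 cells exposed for 3 days to 2-fold serial dilutions, 1.25–40 μg/mL. Viability read by MTS assay, in triplicate. Expressed as percentage of untreated control. Fluorouracil as positive control.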

Experiment [3] concerns Salmonella enterica subsp. enterica. As to the kind of experiment: Antimicrobial activity against Salmonella enterica ATCC 13311 after 24 hrs by broth microdilution method. Type of experiment: functional, organism-based. The essentials: as §2
A further experiment has as its system Pseudomonas aeruginosa. Kind of experiment: Antimicrobial activity against Pseudomonas aeruginosa ATCC 27853 after 24 hrs by broth microdilution method. Type of experiment: functional, organism-based. In short, it runs like this:
as §2

The subject of experiment [4] is Hepatitis B virus. Kind of experiment: Antiviral activity against Hepatitis B virus infected in human HepG2(2.2.15) cells assessed as reduction of HBeAg secretion by enzyme immunoassay. The experiment is classed as functional, organism-based. In short, it runs like this:
as §1

For a further experiment, the system named is Helicobacter pylori. Kind of experiment: Antimicrobial activity against Helicobacter pylori ATCC 700392. The experiment is classed as functional.
A further experiment has as its system AGS. Kind of experiment: Cytotoxicity against human AGS cells. The experiment is classed as functional, cell-based.
The subject of another experiment is Enterococcus faecalis. As to the kind of experiment: Antimicrobial activity against Enterococcus faecalis ATCC 29212 after 24 hrs by broth microdilution method. Type of experiment: functional, organism-based. The essentials: as §2
In another experiment the test system is Bacillus cereus. Kind of experiment: Antimicrobial activity against Bacillus cereus ATCC 9139 after 24 hrs by broth microdilution method. The experiment is classed as functional. To be noted: ATCC 9139, 24 h. In short, it runs like this: as §2
The next experiment relates to Staphylococcus aureus. Kind of experiment: Antimicrobial activity against Staphylococcus aureus ATCC 29213 after 24 hrs by broth microdilution method. Type of experiment: functional. To be noted: ATCC 29213, 24 h. The essentials: as §2

Turning to `CC1(C)CC[C@]2(C(=O)O)CC[C@]3(C)C(=C2C1)C=C[C@@H]1[C@@]2(C)CC[C@@H](O)C(C)(C)[C@@H]2CC[C@]13C`, the MIC entry (with Escherichia coli; in the experiment on Listeria monocytogenes; in [3]; in the experiment on Pseudomonas aeruginosa; in the experiment on Enterococcus faecalis) was “inactive” throughout. Besides, the inhibition result in the experiment with Hepatitis B virus [1] and in the experiment on Hepatitis B virus [4] was “inactive” throughout. Further, the IC50 (in [2]; with AGS) was over 50 µM each time. In the experiment with Helicobacter pylori, this compound yielded an MBC of 128 µg/mL (≈ 282 µM).

Consider `CC1(C)CC[C@@]23CC[C@]4(C)[C@@](C=C[C@@H]5[C@@]6(C)CC[C@@H](O)C(C)(C)[C@@H]6CC[C@]54C)(OC2=O)[C@@H]3C1`, for which the MIC result (in the experiment with Escherichia coli; with Listeria monocytogenes; in experiment [3]; in the experiment with Pseudomonas aeruginosa; in the experiment on Enterococcus faecalis) was “inactive” each time. The inhibition entry with Hepatitis B virus [1] and in the experiment with Hepatitis B virus [4] was “inactive” in each case. The IC50 in experiment [2] is over 50 µM; with AGS, 9 µM. Moreover, in the experiment on Helicobacter pylori, the MBC was over 128 µg/mL.

Turning to `CC1(C)CC[C@]2(C(=O)O)CC[C@]3(C)C(=C2C1)C=C[C@@H]1[C@@]2(C)CC[C@@H](O)[C@@](C)(CO)[C@@H]2CC[C@]13C` [FATSICARPAIN A], in the experiment with Bacillus cereus, the lowest concentration to inhibit growth (MIC) was 32 µg/mL (≈ 68 µM). Also, the MIC result (in the experiment on Escherichia coli; in the experiment on Listeria monocytogenes; in experiment [3]; with Pseudomonas aeruginosa; in the experiment with Enterococcus faecalis) was “inactive” in each case. Besides, the inhibition result in the experiment on Hepatitis B virus [1] and in the experiment on Hepatitis B virus [4] was “inactive” in each case. Besides, the IC50 in [2] was 18.9 µM; with AGS, 10.1 µM. Also, the MBC in the experiment with Helicobacter pylori is 64 µg/mL (≈ 136 µM).

With `CC1(C)CC[C@]2(C(=O)O)CC[C@]3(C)C(=C2C1)C=C[C@@H]1[C@@]2(C)CC[C@H](OS(=O)(=O)O)C(C)(C)[C@@H]2CC[C@]13C` [FATSICARPAIN B], the MIC entry (in the experiment on Escherichia coli; in the experiment on Listeria monocytogenes; in experiment [3]; in the experiment on Pseudomonas aeruginosa; in the experiment with Enterococcus faecalis) was “inactive” each time. Further, the inhibition result in the experiment on Hepatitis B virus [1] and in the experiment with Hepatitis B virus [4] was “inactive” throughout. In addition, the IC50 (in experiment [2]; in the experiment with AGS) was over 50 µM throughout. For the same compound, in the experiment with Helicobacter pylori, the MBC is 128 µg/mL (≈ 239 µM).

On to `CC1(C)CC[C@]2(C(=O)O)CC[C@]3(C)C(=C2C1)C=C[C@@H]1[C@@]2(C)CC[C@@H](O)[C@@](C)(C=O)[C@@H]2CC[C@]13C` [FATSICARPAIN C], for which the MIC in the experiment with Bacillus cereus came out at 32 µg/mL (≈ 68.3 µM); against Staphylococcus aureus, 64 µg/mL (≈ 137 µM). Besides, the MIC entry (with Escherichia coli; in the experiment on Listeria monocytogenes; in experiment [3]; in the experiment with Pseudomonas aeruginosa; in the experiment on Enterococcus faecalis) was “inactive” each time. The inhibition entry in the experiment on Hepatitis B virus [1] and with Hepatitis B virus [4] was “inactive” each time. For the same compound, the IC50 was 16.7 µM in [2] and over 50 µM in the experiment on AGS. Besides, the MBC in the experiment with Helicobacter pylori was determined as 64 µg/mL (≈ 137 µM).

As to `CC1(C)CC[C@]2(C(=O)O)CC[C@]3(C)C(=CC=C4[C@@]5(C)CC[C@@H](O)C(C)(C)[C@@H]5CC[C@]43C)[C@@H]2C1` [FATSICARPAIN D], 8 µg/mL (≈ 17.6 µM) was the least that counted as inhibitory with Bacillus cereus (MIC). The MIC result (in the experiment on Escherichia coli; in the experiment on Listeria monocytogenes; in experiment [3]; in the experiment on Pseudomonas aeruginosa; in the experiment on Enterococcus faecalis) was “inactive” each time. Besides, the inhibition result in the experiment on Hepatitis B virus [1] and in the experiment on Hepatitis B virus [4] was “inactive” throughout. Further, the IC50 in experiment [2] came out at 28.8 µM; with AGS, 42.8 µM. For the same compound, the MBC in the experiment on Helicobacter pylori is 64 µg/mL (≈ 141 µM).

With `CC1(C)C=C2[C@H]3C[C@@H](O)[C@@H]4[C@@]5(C)CC[C@@H](O)C(C)(C)[C@@H]5CC[C@@]4(C)[C@]3(C)CC[C@@]2(C(=O)O)CC1` [FATSICARPAIN E], the MIC against Bacillus cereus was determined as 64 µg/mL (≈ 135 µM). Further, the MIC result (in the experiment on Escherichia coli; in the experiment with Listeria monocytogenes; in experiment [3]; with Pseudomonas aeruginosa; with Enterococcus faecalis) was “inactive” each time. The inhibition entry in the experiment on Hepatitis B virus [1] and in the experiment on Hepatitis B virus [4] was “inactive” in each case. The IC50 was over 50 µM in [2] and 47.6 µM with AGS. Besides, the MBC against Helicobacter pylori was 128 µg/mL (≈ 271 µM).

For `CO[C@@H]1C=C2[C@@H]3CC(C)(C)CC[C@]3(C(=O)O)CC[C@@]2(C)[C@]2(C)CC[C@H]3C(C)(C)[C@H](O)CC[C@]3(C)[C@@H]12` [FATSICARPAIN F], the MIC against Bacillus cereus came out at 2 µg/mL (≈ 4.11 µM). Further, the MIC result (in the experiment with Escherichia coli; in the experiment with Listeria monocytogenes; in [3]; in the experiment on Pseudomonas aeruginosa; in the experiment with Enterococcus faecalis) was “inactive” throughout. Besides, the inhibition entry in the experiment with Hepatitis B virus [1] and with Hepatitis B virus [4] was “inactive” in each case. Moreover, the IC50 in [2] is 23.9 µM; in the experiment on AGS it was over 50 µM. In the experiment with Helicobacter pylori, this compound came in with an MBC of 64 µg/mL (≈ 131 µM).

For `CC1(C)CC[C@@]23CC[C@]4(C)[C@@](C=C[C@@H]5[C@@]6(C)CC[C@@H](O)[C@@](C)(CO)[C@@H]6CC[C@]54C)(OC2=O)[C@@H]3C1` [FATSICARPAIN G], the MIC result (with Escherichia coli; in the experiment with Listeria monocytogenes; in [3]; in the experiment on Pseudomonas aeruginosa; in the experiment with Enterococcus faecalis) was “inactive” throughout. The inhibition entry in the experiment with Hepatitis B virus [1] and with Hepatitis B virus [4] was “inactive” each time. The IC50 in [2] is 29.2 µM; in the experiment on AGS, 33.2 µM. In the experiment on Helicobacter pylori, the MBC is 64 µg/mL (≈ 136 µM).

The record behind these values is ChEMBL document CHEMBL1821643, “Oleanane-type triterpenoids from the leaves and twigs of Fatsia polycarpa” (J Nat Prod, 2011).
